Measurements from ChEMBL document CHEMBL2150854, “Macrocyclic Hedgehog Pathway Inhibitors: Optimization of Cellular Activity and Mode of Action Studies” (ACS Med Chem Lett, 2012).
pIC50: −log10 of the molar value. Blank lines part the entries; values can stand above or below the compound they belong to. Active and inactive are the calls of the source. No cut-off for these calls is given here.

Tests used:
[1] = target: Protein smoothened (Mus musculus) (UniProt P56726); assay: Inhibition of Smo in mouse C3H10T1/2 cells assessed as inhibition of human Shh-induced cell differentiation after 48 hrs by alkaline phosphatase reporter assay relative to cyclopamine; type: cell-based; conditions: C3H 10T1/2
Protein smoothened (Mus musculus), sequence (P56726 whole entry): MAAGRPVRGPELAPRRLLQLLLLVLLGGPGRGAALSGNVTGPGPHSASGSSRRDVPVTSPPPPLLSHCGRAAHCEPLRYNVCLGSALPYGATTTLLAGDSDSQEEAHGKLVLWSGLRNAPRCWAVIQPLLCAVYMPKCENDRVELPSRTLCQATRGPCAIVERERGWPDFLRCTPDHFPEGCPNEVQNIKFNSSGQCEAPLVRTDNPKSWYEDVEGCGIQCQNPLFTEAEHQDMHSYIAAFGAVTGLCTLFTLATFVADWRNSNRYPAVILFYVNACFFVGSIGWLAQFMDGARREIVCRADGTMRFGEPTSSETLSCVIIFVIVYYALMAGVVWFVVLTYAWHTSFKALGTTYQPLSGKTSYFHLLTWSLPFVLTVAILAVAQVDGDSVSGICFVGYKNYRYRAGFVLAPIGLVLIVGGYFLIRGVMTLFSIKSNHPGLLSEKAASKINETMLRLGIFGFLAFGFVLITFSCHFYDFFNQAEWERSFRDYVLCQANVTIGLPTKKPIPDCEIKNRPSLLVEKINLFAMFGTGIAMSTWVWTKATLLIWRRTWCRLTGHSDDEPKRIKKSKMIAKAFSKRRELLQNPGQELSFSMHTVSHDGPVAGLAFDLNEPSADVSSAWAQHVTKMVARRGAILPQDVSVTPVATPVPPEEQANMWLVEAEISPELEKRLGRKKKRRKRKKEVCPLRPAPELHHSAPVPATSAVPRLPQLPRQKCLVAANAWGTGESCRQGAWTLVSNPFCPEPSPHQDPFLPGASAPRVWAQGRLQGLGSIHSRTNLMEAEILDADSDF
In short: (§1)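 Murine mesenchymal C3H10T1/2 cells were induced to differentiate with Shh protein. Differentiation was read as alkaline phosphatase expression, quantified with fluorescent substrates. Uninduced cells served as baseline. IC50 was taken from dose–response curves.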

[2] = tested on: C3H 10T1/2; assay: Effect on SAG-induced Gli1 transcription in mouse C3H10T1/2 cells at 103 to 25000 nM by qPCR analysis; type: functional, cell-based
In short: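 Double-titration (Schild-type) design in murine mesenchymal C3H10T1/2 cells. Gli1 expression is induced by a series of SAG concentrations, each combined with several inhibitor concentrations. Gli1 mRNA is quantified by real-time qPCR with Actb as internal control. SAG dose–response curves are compared across inhibitor levels for shifts and for the maximal induction.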

[3] = tested on: C3H 10T1/2; assay: Effect on purmorphamine-induced Gli1 transcription in mouse C3H10T1/2 cells at 103 to 25000 nM by qPCR analysis; type: functional, cell-based
[4] = target: Sonic hedgehog protein (Homo sapiens) (UniProt Q15465); assay: Inhibition of human Shh-induced mouse C3H10T1/2 cell differentiation after 48 hrs by alkaline phosphatase reporter assay relative to cyclopamine; conditions: C3H 10T1/2; in short: as §1
Sonic hedgehog protein (Homo sapiens), sequence (Q15465 24-197 limits assumed): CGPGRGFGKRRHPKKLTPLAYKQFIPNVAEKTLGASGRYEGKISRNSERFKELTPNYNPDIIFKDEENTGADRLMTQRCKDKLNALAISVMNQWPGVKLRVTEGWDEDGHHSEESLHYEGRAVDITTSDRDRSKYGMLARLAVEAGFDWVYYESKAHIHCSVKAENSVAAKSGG

[5] = target: Protein smoothened (Mus musculus) (UniProt P56726); assay: Inhibition of Smo in mouse Ptch-deficient MEF cells assessed as inhibition of Shh-induced Gli1 transcriptional activity in presence of SAG; type: cell-based
[6] = target: Protein smoothened (Mus musculus) (UniProt P56726); assay: Ratio of IC50 for Smo in mouse C3H10T1/2 cells assessed as inhibition of human Shh-induced Gli1 transcriptional activity in presence of SAG to IC50 for Smo in mouse C3H10T1/2 cells assessed as inhibition of human Shh-induced Gli1 transcriptional activity; type: cell-based; conditions: C3H 10T1/2
[7] = target: Protein smoothened (Mus musculus) (UniProt P56726); assay: Competitive inhibition of Smo in mouse C3H10T1/2 cells assessed as inhibition of purmorphamine-induced Gli1 transcriptional activity at 309 to 25000 nM by qPCR analysis; type: cell-based; conditions: C3H 10T1/2
[8] = target: Protein smoothened (Mus musculus) (UniProt P56726); assay: Inhibition of Smo in mouse C3H10T1/2 cells assessed as inhibition of human Shh-induced Gli1 transcriptional activity after 48 hrs by RT-PCR analysis in presence of SAG; type: cell-based; conditions: C3H 10T1/2
[9] = target: T1, Protein smoothened (Mus musculus, UniProt P56726); assay: Inhibition of Smo in mouse Ptch-deficient MEF cells assessed as inhibition of Shh-induced Gli1 transcriptional activity; type: cell-based
T1 sequence (P56726 whole entry): as the sequence (P56726 whole entry) above

[10] = target: T1, Protein smoothened; assay: Inhibition of Smo in mouse Ptch-deficient MEF cells assessed as inhibition of Shh-induced Gli-responsive betagalactosidase activity after 30 hrs by BetaGLo assay; type: cell-based
[11] = target: Protein smoothened (Mus musculus) (UniProt P56726); assay: Inhibition of Smo in mouse Ptch-deficient MEF cells assessed as inhibition of Shh-induced Gli-responsive betagalactosidase activity after 30 hrs by BetaGLo assay in presence of SAG; type: cell-based
In short: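 Ptch-/- MEF β-gal reporter cells were given an inhibitor dose range together with 20 nM SAG. β-Gal activity was read, with untreated cells and 100 nM KAAD-cyclopamine-treated cells as reference levels.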

[12] = target: Protein smoothened (Mus musculus) (UniProt P56726); conditions: C3H 10T1/2, at 103 to 25000 nM
[13] = tested on: C3H 10T1/2; assay: Effect on purmorphamine-induced Gli1 transcription in mouse C3H10T1/2 cells at 55.5 to 4500 nM by qPCR analysis; type: functional, cell-based
[14] = target: Protein smoothened (Mus musculus) (UniProt P56726); conditions: C3H 10T1/2, 55.5 to 4500 nM
[15] = target: Protein smoothened (Mus musculus) (UniProt P56726); assay: Competitive inhibition of Smo in mouse C3H10T1/2 cells assessed as inhibition of purmorphamine-induced Gli1 transcriptional activity at 103 to 25000 nM by qPCR analysis; type: cell-based; conditions: C3H 10T1/2
[16] = target: T1, Protein smoothened; assay: Inhibition of Smo in mouse C3H10T1/2 cells assessed as inhibition of human Shh-induced Gli1 transcriptional activity after 48 hrs by RT-PCR analysis; type: cell-based, C3H 10T1/2
In short: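 Murine mesenchymal C3H10T1/2 cells were activated with Shh protein and exposed to inhibitor. Gli1 mRNA was quantified by real-time qPCR, normalised to Actb as internal control, and IC50 was taken from dose–response curves.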

[17] = target: Protein smoothened (Mus musculus) (UniProt P56726); assay: Inhibition of Smo in mouse C3H10T1/2 cells assessed as inhibition of human Shh-induced Gli1 transcriptional activity after 48 hrs by RT-PCR analysis relative to cyclopamine; type: cell-based; conditions: C3H 10T1/2

Compound: O=C(C[C@@H]1C/C=C/CCC(=O)O[C@H](c2ccccc2)CNC1=O)NCCCC(F)(F)F
Imax [1]: 28%

Compound: O=C(C[C@@H]1C/C=C/CCC(=O)N[C@@H]2c3ccccc3C[C@@H]2OC1=O)NCc1ccc(Cl)cc1
Imax [1]: 40%

Compound: O=C(CN1C/C=C/CCC(=O)N[C@H](c2ccccc2)COC1=O)NCc1ccc(Cl)cc1
Imax [1]: 47%

Compound: O=C(C[C@@H]1C/C=C/CCC(=O)N[C@H](Cc2ccccc2)COC1=O)NCc1ccc(Cl)cc1
inhibition [5]: inactive
Ratio IC50 [6]: 18
inhibition [7]: Active
Imax [1]: 90%
inhibition [8]: inactive
pIC50 [9]: 5.06
pIC50 [10]: 5.09
inhibition [11]: inactive
inhibition [12]: Active

Compound: CC(C)(C)OC(=O)C[C@@H]1C/C=C/CCC(=O)N[C@H](c2ccccc2)COC1=O
Imax [1]: 60%

Compound: CC(C)[C@@H]1COC(=O)[C@H](CC(=O)NCc2ccc(Cl)cc2)C/C=C/CCC(=O)N1
Imax [1]: 54%

Compound: O=C(C[C@@H]1C/C=C/CCC(=O)N[C@H](C2CCCCC2)COC1=O)NCc1ccc(Cl)cc1
Imax [1]: 75%

Compound: CC(C)N[C@H]1C/C=C/C[C@@H](CC(=O)NCc2ccc(Cl)cc2)C(=O)NC[C@@H](c2ccccc2)OC1=O
Imax [1]: 41%

Compound: O=C(C[C@@H]1C/C=C/C[C@H](Cc2ccccc2)C(=O)N[C@H](c2ccccc2)COC1=O)NCc1ccc(Cl)cc1
Imax [1]: 106%

Compound: O=C(C[C@@H]1C/C=C/CCC(=O)N[C@H](c2ccc(F)cc2)COC1=O)NCc1ccc(Cl)cc1
Imax [1]: 90%

Compound: O=C(C[C@@H]1C/C=C/CCC(=O)OC[C@@H]2CCCN2C1=O)NCc1ccc(Cl)cc1
Imax [1]: 77%

Compound: CC1=C2C[C@H]3[C@@H](CC=C4C[C@@H](O)CC[C@@]43C)[C@@H]2CC[C@]12O[C@@H]1C[C@H](C)CN[C@H]1[C@H]2C
Activity [13]: inactive
inhibition [5]: inactive
inhibition [8]: inactive
inhibition [11]: inactive
inhibition [14]: Active

Compound: O=C(C[C@@H]1C/C=C/CCC(=O)N[C@H](c2ccc(Cl)cc2)COC1=O)NCc1ccc(Cl)cc1
inhibition [15]: Active
inhibition [5]: inactive
Ratio IC50 [6]: 32
Imax [1]: 105%
pIC50 [16]: 6.40
Imax [17]: 100%
inhibition [8]: inactive
pIC50 [9]: 5.46
pIC50 [10]: 5.70
inhibition [11]: inactive
inhibition [12]: Active

Compound: O=C(C[C@@H]1C/C=C/CCC(=O)N[C@H](c2ccc(Cl)cn2)COC1=O)NCc1ccc(Cl)cc1
pIC50 [16]: 5.37
Imax [17]: 85%

Compound: CCCC[C@@H]1COC(=O)[C@H](CC(=O)NCc2ccc(Cl)cc2)C/C=C/CCC(=O)N1
Imax [1]: 53%

Now from value to compound, other results behind:

Imax [1]: 77%
Compound: C[C@@H]1NC(=O)[C@H](CC(=O)NCc2ccc(Cl)cc2)C/C=C/CCC(=O)O[C@@H]1c1ccccc1

Imax [1]: 78%
Compound: C[C@H]1[C@@H](c2ccccc2)OC(=O)CC/C=C/C[C@@H](CC(=O)NCc2ccc(Cl)cc2)C(=O)N1C

Imax [1]: 78%
Compound: C[C@H]1C/C=C/C[C@@H](CC(=O)NCc2ccc(Cl)cc2)C(=O)OC[C@@H](c2ccccc2)NC1=O

Imax [1]: 95%
Compound: O=C(C[C@@H]1C/C=C/CCC(=O)N[C@@H](c2ccccc2)COC1=O)NCc1ccc(Cl)cc1

Imax [4]: 47%
Compound: O=C(C[C@@H]1C/C=C/CCC(=O)O[C@H](c2ccccc2)CNC1=O)NCc1ccc(Cl)cc1
Activity [2]: inactive
Activity [3]: inactive

Imax [1]: 104%
Compound: CN1C[C@@H](c2ccccc2)OC(=O)CC/C=C/C[C@@H](Cc2ccc(Cl)cc2)C1=O

Imax [1]: 97%
Compound: C[C@H]1C/C=C\C[C@@H](CC(=O)NCc2ccc(Cl)cc2)C(=O)OC[C@@H](c2ccccc2)NC1=O

Imax [1]: 69%
Compound: C[C@H]1NC(=O)[C@H](CC(=O)NCc2ccc(Cl)cc2)C/C=C/CCC(=O)O[C@@H]1c1ccccc1

Imax [1]: 59%
Compound: C[C@H]1[C@@H](c2ccccc2)OC(=O)CCCCC[C@@H](CC(=O)NCc2ccc(Cl)cc2)C(=O)N1C

Imax [1]: 50%
Compound: O=C(C[C@@H]1C/C=C/CCC(=O)O[C@H](c2ccccc2)CNC1=O)NCc1cccc(Cl)c1

Imax [1]: 86%
Compound: O=C(C[C@@H]1C/C=C/CCC(=O)N[C@H](c2ccccc2)COC1=O)NCc1ccc(Cl)cc1
